Measurements reported in ChEMBL document CHEMBL4732265, “Identification of Piperidine-3-carboxamide Derivatives Inducing Senescence-like Phenotype with Antimelanoma Activities” (ACS Med Chem Lett, 2021).
The source made the active and inactive calls. The rule behind the calls is not given here.

Columns and labels:
A-375 [1] = experiment: Induction of senescence in human A-375 cells treated for 3 days by Hoechst staining based imaging analysis; format: functional, cell-based; settings: A-375, 72 h
Procedure, shortened: (§1)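 A375 melanoma cells were treated for 3 days with a 3-fold dilution series in 0.5% DMSO and stained with Hoechst 33342, LysoTracker Red DND-99 and CellMask. Image analysis scored cell and nucleus size, granule size and spacing, and cytoplasmic texture to give the percentage of senescent cells per well. EC50 is the concentration inducing senescence in half the population, taken from dose–response curves. Run in duplicate; Z′ about 0.8.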

A-375 [2] = experiment: Antiproliferative activity in human A-375 cells assessed as reduction of cell number; format: functional, cell-based
Procedure, shortened: (§2)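 A375 human melanoma cells exposed to compound for 3 days in 3-fold serial dilution in 0.5% DMSO. Cells were stained with Hoechst 33342, LysoTracker Red DND-99 and CellMask, then imaged and segmented by a customized algorithm. Cell number per well was counted, and IC50 is the concentration reducing cell number by 50%, taken from dose–response curves. Run in duplicate.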

A-375 [3] = experiment: Induction of senescence-like phenotype in human A-375 cells assessed as phenotypic changes after 3 days; format: functional, cell-based; settings: time 3.0 day; procedure, shortened: as §1
A-375 [4] = experiment: Anti melanoma activity in human A-375 cells assessed as inhibition of cell growth after 3 days; format: functional, cell-based; settings: time 3.0 day; procedure, shortened: as §2
A-375 [5] = experiment: Induction of senescence-like phenotype in human A-375 cells assessed as enlarged cell size after 3 days by staining based imaging assay; format: functional; settings: time 3.0 day; procedure, shortened: as §1
A-375 [6] = experiment: Induction of senescence-like phenotype in human A-375 cells assessed as nucleus size with increasing cytoplasmic granularity after 3 days by staining based imaging assay; format: functional, cell-based; settings: time 3.0 day; procedure, shortened: as §1
[7] = Metabolic stability at phase 1 in human liver microsomes; format: ADME, Microsome
[8] = Metabolic stability at phase 1 in mouse liver microsomes; format: ADME, Microsome
A-375 [9] = experiment: Induction of cell senescence in human A-375 cells assessed by increased SA-beta-Gal activity at 37 nM measured after 3 days by Hoechst staining based imaging analysis; format: functional; settings: time 3.0 day
Procedure, shortened: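 A375 cells were treated with or without 37 nM agent in 0.5% DMSO for 3 days. Senescence was read in two ways: by Hoechst 33342/LysoTracker Red/CellMask phenomic imaging, and by SA-β-gal staining.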

A-375 [10] = experiment: Anti melanoma activity in human A-375 cells assessed by decreased cell number measured after 3 days; format: functional, cell-based; settings: time 3.0 day; procedure, shortened: as §2

O=C(Nc1ccc(-c2ccc[nH]2)cc1)[C@@H]1CCCN(Cc2ccc(F)c(F)c2)C1
EC50 (A-375 [1]): 19900 nM | IC50 (A-375 [2]): 18000 nM

O=C(Nc1ccc(-c2ccc[nH]2)nc1)[C@H]1CCCN(Cc2ccc(F)c(F)c2)C1
EC50 (A-375 [1]): 4000 nM | IC50 (A-375 [2]): 3010 nM

O=C(Nc1ccc2scnc2c1)C1CCCN(Cc2ccc(F)c(F)c2)C1 (centres undefined)
EC50 (A-375 [1]): > 20000 nM | IC50 (A-375 [2]): > 20000 nM

O=C(Nc1ccc(-c2ccc[nH]2)cn1)[C@H]1CCCN(Cc2ccc(F)c(F)c2)C1
EC50 (A-375 [1]): 40 nM | IC50 (A-375 [2]): 30 nM | Activity (A-375 [3]): Active | Activity (A-375 [4]): Active | Activity (A-375 [5]): Active | Activity (A-375 [6]): Active | Stabilty [7]: Stable | Stabilty [8]: Stable

O=C(Nc1ccc(-c2cscn2)cc1)C1CCCN(Cc2cccc(C(F)(F)F)c2)C1 (centres undefined)
EC50 (A-375 [1]): > 20000 nM | IC50 (A-375 [2]): > 20000 nM

O=C(Nc1ccc(-c2cccnc2)cc1)C1CCCN(Cc2ccc(F)c(F)c2)C1 (centres undefined)
EC50 (A-375 [1]): 1060 nM | IC50 (A-375 [2]): 610 nM

O=C(Nc1ccc(-c2cscn2)cc1)C1CCCN(C(=O)c2ccc(F)c(F)c2)C1 (centres undefined)
EC50 (A-375 [1]): > 20000 nM | IC50 (A-375 [2]): > 20000 nM

O=C(Nc1ccc(-c2cscn2)cc1)C1CCCN(Cc2ccc(F)cc2)C1 (centres undefined)
EC50 (A-375 [1]): 5000 nM | IC50 (A-375 [2]): 2250 nM

O=C(Nc1ccc(-c2ccc[nH]2)cc1)[C@H]1CCCN(Cc2ccc3c(c2)OCO3)C1
EC50 (A-375 [1]): 160 nM | IC50 (A-375 [2]): 220 nM

O=C(Nc1ccc(-c2cscn2)cc1)C1CCN(Cc2ccc(F)c(F)c2)C1 (centres undefined)
EC50 (A-375 [1]): 8000 nM | IC50 (A-375 [2]): 10000 nM

O=C(Nc1ccc(-c2cscn2)cc1)[C@H]1CCCN(Cc2ccc(F)c(F)c2)C1
EC50 (A-375 [1]): 270 nM | IC50 (A-375 [2]): 190 nM

O=C(Nc1ccc(-c2ccc[nH]2)cc1)[C@H]1CCCN(Cc2ccc(F)c(F)c2)C1
EC50 (A-375 [1]): 140 nM | IC50 (A-375 [2]): 190 nM

Cc1cc(NC(=O)[C@H]2CCCN(Cc3ccc(F)c(F)c3)C2)ccc1-c1ccc[nH]1
EC50 (A-375 [1]): 3000 nM | IC50 (A-375 [2]): 730 nM

O=C(Nc1ccc(-c2ccc[nH]2)cc1F)[C@H]1CCCN(Cc2ccc(F)c(F)c2)C1
EC50 (A-375 [1]): 100 nM | IC50 (A-375 [2]): 130 nM

O=C(Nc1ccc(-c2cscn2)cc1)C1CCN(Cc2ccc(F)c(F)c2)CC1
EC50 (A-375 [1]): 19000 nM | IC50 (A-375 [2]): > 20000 nM

O=C(Nc1ccc(-c2cscn2)cc1)C1CCCN(Cc2cccc(OC(F)(F)F)c2)C1 (centres undefined)
EC50 (A-375 [1]): > 20000 nM | IC50 (A-375 [2]): > 20000 nM

O=C(Nc1ccc(-c2ccco2)cc1)C1CCCN(Cc2ccc(F)c(F)c2)C1 (centres undefined)
EC50 (A-375 [1]): 2200 nM | IC50 (A-375 [2]): 1040 nM

O=C(Nc1ccc(-c2nccs2)cc1)C1CCCN(Cc2ccc(F)c(F)c2)C1 (centres undefined)
EC50 (A-375 [1]): 800 nM | IC50 (A-375 [2]): 240 nM

COc1cccc2c1C(=O)c1c(O)c3c(c(O)c1C2=O)C[C@@](O)(C(=O)CO)C[C@@H]3O[C@H]1C[C@H](N)[C@H](O)[C@H](C)O1 [DOXORUBICIN]
Activity (A-375 [9]): Active | IC50 (A-375 [2]): 8 nM

O=C(Nc1ccc(-c2ncc[nH]2)cc1)C1CCCN(Cc2ccc(F)c(F)c2)C1 (centres undefined)
EC50 (A-375 [1]): 8000 nM | IC50 (A-375 [2]): 19000 nM

O=C(Nc1ccc(-c2cscn2)cc1)C1CCCN(Cc2cccnc2)C1 (centres undefined)
EC50 (A-375 [1]): > 20000 nM | IC50 (A-375 [2]): > 20000 nM

O=C(Nc1ccc(-c2cc[nH]c2)cc1)C1CCCN(Cc2ccc(F)c(F)c2)C1 (centres undefined)
EC50 (A-375 [1]): 2610 nM | IC50 (A-375 [2]): 1420 nM

O=C(Nc1ccc(-c2c[nH]cn2)cc1)C1CCCN(Cc2ccc(F)c(F)c2)C1 (centres undefined)
EC50 (A-375 [1]): 16000 nM | IC50 (A-375 [2]): > 20000 nM

O=C(Nc1ccc(-c2cscn2)cc1)C1CCCN(Cc2ccc3cn[nH]c3c2)C1 (centres undefined)
EC50 (A-375 [1]): > 20000 nM | IC50 (A-375 [2]): > 20000 nM

COc1cccc(CN2CCCC(C(=O)Nc3ccc(-c4cscn4)cc3)C2)c1 (centres undefined)
EC50 (A-375 [1]): > 20000 nM | IC50 (A-375 [2]): > 20000 nM

O=C(Nc1ccc(-c2cscn2)cc1)C1CCCN(Cc2cc(F)c(F)c(F)c2)C1 (centres undefined)
EC50 (A-375 [1]): 1260 nM | IC50 (A-375 [2]): 400 nM

O=C(Nc1ccc(-c2ccn[nH]2)cc1)C1CCCN(Cc2ccc(F)c(F)c2)C1 (centres undefined)
EC50 (A-375 [1]): 580 nM | IC50 (A-375 [2]): 520 nM

O=C(Nc1ccc(-c2cscn2)cc1)C1CCCN(Cc2cccc(F)c2F)C1 (centres undefined)
EC50 (A-375 [1]): 10000 nM | IC50 (A-375 [2]): 1480 nM

O=C(Nc1ccc(-c2cscn2)cc1)C1CCCN(S(=O)(=O)c2ccc(F)c(F)c2)C1 (centres undefined)
EC50 (A-375 [1]): > 20000 nM | IC50 (A-375 [2]): > 20000 nM

O=C(Nc1ccc(-c2ccoc2)cc1)C1CCCN(Cc2ccc(F)c(F)c2)C1 (centres undefined)
EC50 (A-375 [1]): 3000 nM | IC50 (A-375 [2]): 1290 nM

O=C(Nc1ccc(-c2cscn2)cc1)C1CCCN(Cc2ccc(F)c(F)c2)C1 (centres undefined)
EC50 (A-375 [1]): 1240 nM | IC50 (A-375 [2]): 880 nM | Activity (A-375 [3]): Active | Activity (A-375 [10]): Active | Stabilty [7]: Stable | Stabilty [8]: Stable

COc1cc(-c2cscn2)ccc1NC(=O)C1CCCN(Cc2ccc(F)c(F)c2)C1 (centres undefined)
EC50 (A-375 [1]): 4000 nM | IC50 (A-375 [2]): 580 nM

O=C(Nc1ccc(-c2cscn2)cc1)C1CCCN(Cc2ccccc2F)C1 (centres undefined)
EC50 (A-375 [1]): 7000 nM | IC50 (A-375 [2]): 4000 nM

O=C(Nc1ccc(-c2cscn2)cc1)[C@@H]1CCCN(Cc2ccc(F)c(F)c2)C1
EC50 (A-375 [1]): 4000 nM | IC50 (A-375 [2]): 6000 nM

O=C(Nc1ccc(-c2cscn2)cc1)C1CCCN(Cc2ccc3c(c2)OCO3)C1 (centres undefined)
EC50 (A-375 [1]): 600 nM | IC50 (A-375 [2]): 630 nM

O=C(Nc1ccc(-c2cscn2)cc1)C1CCCN(Cc2cccc(F)c2)C1 (centres undefined)
EC50 (A-375 [1]): 5000 nM | IC50 (A-375 [2]): 2450 nM

O=C(Nc1ccc(-c2ccncc2)cc1)C1CCCN(Cc2ccc(F)c(F)c2)C1 (centres undefined)
EC50 (A-375 [1]): 1180 nM | IC50 (A-375 [2]): 600 nM

O=C(Nc1ccc(-c2cscn2)cc1)C1CCCN(Cc2ccccc2)C1 (centres undefined)
EC50 (A-375 [1]): > 20000 nM | IC50 (A-375 [2]): > 20000 nM

O=C(Nc1ccc(-c2ccsc2)cc1)C1CCCN(Cc2ccc(F)c(F)c2)C1 (centres undefined)
EC50 (A-375 [1]): 1930 nM | IC50 (A-375 [2]): 950 nM

O=C(Nc1ccc(-c2ccccn2)cc1)C1CCCN(Cc2ccc(F)c(F)c2)C1 (centres undefined)
EC50 (A-375 [1]): 11000 nM | IC50 (A-375 [2]): 9000 nM

O=C(Nc1ccc(-c2cscn2)cc1)C1CCCN(Cc2cc(F)cc(F)c2)C1 (centres undefined)
EC50 (A-375 [1]): 1500 nM | IC50 (A-375 [2]): 1360 nM

O=C(NC1CCCN(Cc2ccc(F)c(F)c2)C1)c1ccc(-c2cscn2)cc1 (centres undefined)
EC50 (A-375 [1]): > 20000 nM | IC50 (A-375 [2]): > 20000 nM

O=C(Nc1ccc(-c2ccc[nH]2)cc1)C1CCCN(Cc2ccc(F)c(F)c2)C1 (centres undefined)
EC50 (A-375 [1]): 720 nM | IC50 (A-375 [2]): 360 nM

O=C(Nc1ccc(-c2ccccc2)cc1)C1CCCN(Cc2ccc(F)c(F)c2)C1 (centres undefined)
EC50 (A-375 [1]): 5000 nM | IC50 (A-375 [2]): 2580 nM

O=C(Nc1ccc(-c2cscn2)cc1)C1CN(Cc2ccc(F)c(F)c2)C1
EC50 (A-375 [1]): > 20000 nM | IC50 (A-375 [2]): > 20000 nM

O=C(Nc1ccc(-c2cccs2)cc1)C1CCCN(Cc2ccc(F)c(F)c2)C1 (centres undefined)
EC50 (A-375 [1]): 530 nM | IC50 (A-375 [2]): 390 nM

O=C(Nc1ccc(-c2cscn2)cc1)C1CCCN(Cc2ccc(Cl)c(Cl)c2)C1 (centres undefined)
EC50 (A-375 [1]): 3000 nM | IC50 (A-375 [2]): 1730 nM
